Rows were chosen to be rich in hits. Some 1.5% of all compounds tested hit in one or more screens of this group.
VLA-4 inh = inhibition in a human VLA-4 binding assay | inhibition, % (about 7 µM as worked out from the volumes in the protocol) | 330,000 tested, 0.2% active | VLA-4 expressing cells, ligand binding flow cytometry | P13612 | AID 2557; in the data active = inhibition above about 50%
Platelet DG rel = modulates dense granule release in human platelets; human platelet-rich plasma, SFLLRN dense granule ATP release, luminescence; 300,000 tested, 0.22% active; inhibition, %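 (compounds screened at 7.5 µM in platelet-rich plasma)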;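 active = mean replicate score, as percent of positive control, at or above 50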
SENP1 inh = inhibitors of human SENP1 SUMO protease catalytic domain | Q9P0U3 | recombinant SENP1 catalytic domain, CyPet-SUMO1-YPet FRET cleavage | inhibition, % at 10 µM | 360,000 tested, 0.21% active | AID 624204;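 active = inhibition at least 30% at 10 µM, raw YFP signal under a set limit, fluorescence ratio 0.5 to 1.5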;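 also: 0% = enzyme with DMSO and 100% = no enzyme wells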
Target sequence (Q9P0U3 419-644 limits assumed): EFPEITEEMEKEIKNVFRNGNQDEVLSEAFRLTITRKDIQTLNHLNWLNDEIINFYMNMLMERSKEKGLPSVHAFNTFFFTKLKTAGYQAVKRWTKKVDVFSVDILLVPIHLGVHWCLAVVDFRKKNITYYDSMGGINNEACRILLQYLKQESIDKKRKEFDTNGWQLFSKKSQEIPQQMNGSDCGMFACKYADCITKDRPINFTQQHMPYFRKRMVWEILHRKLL
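material = recombinant human SENP1 catalytic domain, His6-tagged | quantity = 20 pM enzyme | reagent = 25 nM SUMO1 FRET substrate | compound dosing = 10 µM single point, 0.5% DMSO | timing = 50 min enzyme reaction, room temperature, light-protected | detection = FRET, CFP and YFP emission | control set = no-enzyme low, enzyme-DMSO high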
Myeloid diff 2 = compounds promoting myeloid differentiation | ER-HoxA9 myeloid progenitors, lysozyme-GFP differentiation, flow cytometry | calls only at 10 µM | 360,000 tested, 1% active;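 active = normalized GFP-positive differentiation at or above the plate's own cutoff, the solvent-only control mean plus 3 SD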;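 also: cells exposed to compound for four days before flow analysis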
SENP1 inh conf = confirmation of human SENP1 SUMO protease inhibitors | shares compounds with SENP1 inh | recombinant SENP1, CyPet-SUMO1-YPet FRET cleavage | inhibition, % at 10 µM | 520 tested, 34% active | AID 651678; in the data active = inhibition mostly above about 35%, no sharp cut-off; inactive = mostly below about 32%;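 also: 0% = enzyme with DMSO and 100% = no enzyme control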
SENP1 kin conf = SENP1 (human) inhibition, kinetic confirmation. shares compounds with SENP1 inh. 520 tested, 26% active. inhibition, % at 10 µM. AID 651690. recombinant SENP1, CyPet-SUMO1-YPet FRET kinetic cleavage; in the data active = inhibition mostly above about 32%, no sharp cut-off; inactive = mostly below about 29%;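 also: 0% = DMSO with enzyme and 100% = no enzyme substrate only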
* hit, by the source's call; i = inactive; ? = inconclusive; / = not tested or not shown; + = active, no number.

SMILES | VLA-4 inh | Platelet DG rel | SENP1 inh | Myeloid diff 2 | SENP1 inh conf | SENP1 kin conf
COc1cc(NC2=Nc3cccc4cccc2c34)cc(OC)c1OC | 3 | 13 | 68* | i | 39* | 22
COC(=O)Nc1sc2c(c1C(N)=O)CCC(C)C2 (stereo not given) | 0 | -5 | 41* | i | -8 | 2
CCOC(=O)NC1(C(F)(F)F)N=C(c2ccccc2)NC1=O (stereo not given) | 4 | 3 | 2 | i | / | /
Cn1c(=O)oc2cc(S(=O)(=O)NCc3ccc(C(=O)O)cc3)ccc21 | -26 | 9 | 28* | i | 17 | 2
CCC(C)CCN1C(Nc2ccccc2)=NC[C@@H]1Cc1ccccc1 (stereo not given in full) | 35 | 0 | -10 | i | / | /
COc1cc(OC)c(NC(=O)N2CCOCC2)cc1Cl | 7 | 2 | 1 | i | / | /
COc1ccc(-n2nc(C(=O)NCC(=O)N3CCC(C)CC3)c3ccccc3c2=O)c(OC)c1 | 10 | 5 | 1 | i | / | /
N#CC(NC(=O)OCc1ccccc1)c1ccccc1 (stereo not given) | 29 | -2 | 2 | i | / | /
O=C(CCc1nnc(-c2ccccc2)o1)NCC1CCN(C2CCCC2)CC1 | -8 | 0 | 50* | i | -4 | 3
COc1ccccc1N1CCN(C(=O)c2ccc3c(c2)CCN3S(C)(=O)=O)CC1 | -6 | -4 | 4 | i | / | /
Oc1ccc2ccccc2c1/C=N/c1nccs1 | 9 | -1 | -53 | i | / | /
Nc1ccc2c(c1)C(=O)N(CCCC(=O)O)C2=O | 8 | -7 | 74* | i | 56* | 28
O=C1NC(=S)SC1=Cc1cc(Br)ccc1O | / | / | 32* | i | 96* | 52*
COc1ccc(-c2ccccc2C2=CC(=O)CC(C)(C)C2=O)cc1 | / | / | 33* | i | -2 | 1
COc1cccc(CNC(=O)C2CSC3(C)CCC(=O)N23)c1 (stereo not given) | -58 | -5 | 38* | i | -3 | 0
CCN(CC)c1ccc(N=C2C=CC(=O)C=C2NC(C)=O)cc1 | / | / | 66* | i | 14 | 12
CC(=O)c1cccc(NC(=S)N2c3ccccc3CC2C)c1 (stereo not given) | 0 | -2 | 3 | i | / | /
O=C(COC(=O)c1ccc[n+]([O-])c1)Nc1cc([N+](=O)[O-])ccc1Cl | 9 | / | 1 | ? | / | /
COc1ccc(CNC(=O)COC(=O)c2ccc3ccccc3n2)cc1 | -10 | / | 38* | i | 26 | 23
OC(CSc1ccccc1)CN1CCN(c2ccc(Cl)cc2)CC1 (stereo not given) | / | / | 1 | i | / | /
O=C(Nc1ccc(O)cc1)/C(=C\C=C\c1ccccc1)NC(=O)c1ccccc1 | 0 | -9 | 2 | i | / | /
Cc1ccccc1OC(C)C(=O)Nc1cccnc1 (stereo not given) | -7 | -4 | -1 | i | / | /
CCOC(=O)/C(C#N)=C/C=C1\C=Cc2ccccc2N1CC | -67 | 23 | 52* | + | 71* | 39*
Cc1onc(-c2ccccc2)c1C(=O)NN1CCOCC1 | -6 | / | -1 | i | / | /
N#C/C(=C\c1ccc(-c2cccc([N+](=O)[O-])c2)o1)C(=O)Nc1nc(-c2cccs2)cs1 | 4 | 12 | 11 | i | / | /
SMILES | VLA-4 inh | Platelet DG rel | SENP1 inh | Myeloid diff 2 | SENP1 inh conf | SENP1 kin conf
CC1(C)CC(=O)C(N=Nc2ccc(-c3ccccc3)cc2)=C(O)C1 | 4 | 3 | 63* | i | 17 | 5
O=C(c1ccc(O)c(Cl)c1)N1CCN(S(=O)(=O)c2ccccc2)CC1 | 6 | 2 | 1 | i | / | /
CCOC(=O)[C@]12CCCC=C1N(CCC1=CCCCC1)C(=O)[C@H](CC(=O)NCc1cccs1)C2 | / | / | 2 | i | / | /
CCc1cc2c(N=Nc3c(O)[nH]c4ccccc34)ncnc2s1 | -2 | -9 | 59* | i | 4 | -15
CC1CCCN(C(=O)CSc2ncccn2)C1 (stereo not given) | -4 | 1 | 1 | i | / | /
CCOC(=O)N1CCN(S(=O)(=O)c2ccc(C(=O)NNc3nc4c(C)cccc4s3)cc2)CC1 | -3 | 6 | 35* | i | 25 | 42*
CC(=O)NC(=S)Nc1ccc(S(=O)(=O)Nc2ncccn2)cc1 | 5 | -2 | 2 | i | / | /
CN1CCN(NC(=O)c2ccc(Cl)s2)CC1 | 12 | 1 | 3 | i | / | /
Cc1ccc(C)c(NC(=O)COC(=O)c2ccc3ccccc3n2)c1 | -80 | / | 38* | i | 22 | 18
COc1ccc(Oc2nccc(OC)c2C#N)cc1 | -25 | 8 | 0 | i | / | /
CN(C)CCN1C(=O)C(O)=C(C(=O)c2cc3ccccc3o2)C1c1ccc(N(C)C)cc1 (stereo not given) | -7 | 2 | 31* | i | 8 | -5
COc1ccc(NC2=Nc3cccc4cccc2c34)cc1OC | 5 | 0 | 70* | i | 29 | 12
COc1cccc(NC2=Nc3cccc4cccc2c34)c1 | 16 | -11 | 81* | i | 55* | 33*
NC(=O)c1ccsc1NC(=O)CCS(=O)(=O)c1ccc(Cl)cc1 | / | / | -4 | i | / | /
CCCCn1c(N)c(N(CCOC)C(=O)c2cc(-c3ccccc3Cl)nc3ccccc23)c(=O)[nH]c1=O | -41 | -19 | -31 | i | / | /
CCc1ccc(C(=O)CN2C(=O)NC3(CCc4ccccc43)C2=O)cc1 (stereo not given) | 6 | / | -6 | i | / | /
COc1cc(/C=N/O)c(Br)cc1OCC(=O)Nc1ccccc1C | 3 | -14 | -5 | i | / | /
Cc1ccc2nc(Nc3ccc(C)c(Cl)c3)c3nncn3c2c1 | -16 | -15 | -21 | i | / | /
CCOC(=O)C1CCN(C(=O)c2cccc(NC3=NC4CS(=O)(=O)CC4S3)c2)CC1 (stereo not given) | 2 | 1 | 2 | i | / | /
Cc1ccc(Cc2c(C)[nH]c(=S)[nH]c2=O)cc1 | 31 | 10 | 0 | i | / | /
COC(=O)C[C@H]1C=C[C@H](NC(=O)Cc2ccccc2)[C@@H](CO)O1 | / | / | 2 | i | / | /
CC(=O)n1c2ccccc2c2c1c1ccccc1n2C | -1 | -6 | 75* | i | -13 | -11
COc1cccc(C2CC(C(F)(F)F)n3nc(C(=O)Nc4c(C)n(C)n(-c5ccccc5)c4=O)cc3N2)c1 (stereo not given) | 9 | -3 | 27* | i | 13 | 7
O=C(O)Cn1c(O)c(C2=c3ccccc3=NC2=O)sc1=O | -216 | 7 | 66* | i | 67* | 36*
Brc1cc(Br)c2nc3c(cc2c1)CCC3 | -25 | 2 | 33* | i | 3 | 7
C(#Cc1ccccc1)C[N+]1(CC#Cc2ccccc2)CCCC1 | 8 | 0 | 3 | ? | / | /
CCOC(=O)C(C)Sc1nnc(Cc2cc(=O)[nH]c(=O)[nH]2)n1-c1ccc(Cl)cc1 (stereo not given) | 44 | -9 | 64* | i | 13 | 8
